# ChEMBL document CHEMBL1145194, “A bivalent ligand (KDAN-18) containing delta-antagonist and kappa-agonist pharmacophores bridges delta2 and kappa1 opioid receptor phenotypes” (J Med Chem, 2005)
# Tests used:
# [1] = tested on: Mus musculus; assay: Ratio of effective dose of compound producing agonistic activity in presence and absence of benzylidenenaltrexone (25 pmol) upon intrathecal administration in mouse tail flick assay; format: functional
# Procedure, shortened: (§1)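 Intrathecal tail-flick in CD1 mice. BNTX was given i.t. at 25 pmol with a 10 min peak time. Ratio is agonist ED50 with antagonist divided by agonist ED50 alone, taken as significant when its 95% confidence interval is >1.0. For combination dosing, the monovalent pair was coadministered i.t. equimolar.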
# [2] = tested on: Mus musculus; assay: Ratio of effective dose of compound producing agonistic activity in presence and absence of naltriben (50 pmol) upon intrathecal administration in mouse tail flick assay in presence of DN-18; format: functional
# Procedure, shortened: as §1, with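 “NTB” for “BNTX”, “50” for “25”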
# [3] = tested on: Mus musculus; assay: Ratio of effective dose of compound producing agonistic activity in presence and absence of benzylidenenaltrexone (25 pmol) upon intrathecal administration in mouse tail flick assay in presence of DN-18; format: functional; procedure, shortened: as §1
# [4] = target: T1, Opioid receptors; delta & kappa (Homo sapiens, UniProt P41145+P41143); assay: Inhibition of [3H]deltorphin II binding to delta and kappa opioid receptors coexpressed in HEK 293 cells; format: cell-based; conditions: hek293
# [5] = target: T1, Opioid receptors; delta & kappa; assay: Inhibition of [3H]U-69593 binding to delta and kappa opioid receptors expressed in HEK 293 cells; format: cell-based; conditions: hek293
# Procedure, shortened: (§2)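 Radioligand binding on intact HEK cells with [3H]U69593, using either δ and κ coexpressed in one line or a mixture of HEK cells singly expressing δ or κ. Run alone, with 10 nM NTB, or with 100 nM BNTX.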
# [6] = target: T1, Opioid receptors; delta & kappa; assay: Inhibition of [3H]U-69593 binding to delta and kappa opioid receptors coexpressed in HEK 293 cells; format: cell-based; conditions: hek293; procedure, shortened: as §2
# [7] = tested on: Mus musculus; assay: Effective dose required for agonistic activity upon intrathecal administration in mouse (n=10) tail flick assay in presence of DN-18; format: functional
# Procedure, shortened: (§3)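 CD1 mice dosed intrathecally, antinociception by tail-flick. A response counted as positive when latency exceeded control latency plus 3 SD of mean reaction time. ED50 given with 95% confidence limits. For combination dosing, the two monovalent ligands were coadministered i.t. in equimolar ratio.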
# [8] = tested on: Mus musculus; assay: Effective dose required for agonistic activity upon intrathecal administration in mouse (n=10) tail flick assay; format: functional; procedure, shortened: as §3
# [9] = target: T1, Opioid receptors; delta & kappa; assay: Inhibition of [3H]deltorphin II binding to delta and kappa opioid receptors expressed in HEK 293 cells; format: cell-based; conditions: hek293
# [10] = tested on: Mus musculus; assay: Ratio of effective dose of compound producing agonistic activity in presence and absence of naltriben (50 pmol) upon intrathecal administration in mouse tail flick assay; format: functional
# Procedure, shortened: as §1, with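 “NTB” for “BNTX”, “50” for “25”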
# [11] = tested on: Mus musculus; assay: Ratio of effective dose of compound producing agonistic activity in presence and absence of norbinaltorphimine (2.5 nmol) upon intrathecal administration in mouse tail flick assay
# [12] = tested on: Mus musculus; assay: Ratio of effective dose of compound producing agonistic activity in presence and absence of norbinaltorphimine (2.5 nmol) upon intrathecal administration in mouse tail flick assay in presence of DN-18
# [13] = tested on: Mus musculus; assay: Ratio of effective dose of compound producing agonistic activity in presence and absence of KDN21 upon intrathecal administration in mouse tail flick assay; format: functional
# [14] = tested on: Mus musculus; assay: Ratio of effective dose of compound producing agonistic activity in presence and absence of CTOP (5.9 pmol) upon intrathecal administration in mouse tail flick assay; format: functional
# [15] = target: T1, Opioid receptors; delta & kappa; assay: Inhibition of [3H]U-69593 binding to delta and kappa opioid receptors expressed in HEK 293 cells with 10 nM naltriben; format: cell-based; conditions: hek293; procedure, shortened: as §2
# [16] = target: T1, Opioid receptors; delta & kappa; assay: Inhibition of [3H]-U-69,593 binding to delta and kappa opioid receptors co-expressed in HEK 293 cells with 10 nM naltriben; format: cell-based; conditions: hek293; procedure, shortened: as §2
# [17] = target: T1, Opioid receptors; delta & kappa; assay: Inhibition of [3H]U-69593 binding to delta and kappa opioid receptors expressed in HEK 293 cells with 100 nM benzylidenenaltrexone; format: cell-based; conditions: hek293; procedure, shortened: as §2
# [18] = target: T1, Opioid receptors; delta & kappa; assay: Inhibition of [3H]-U-69,593 binding to delta and kappa opioid receptors co-expressed in HEK 293 cells with 100 nM benzylidenenaltrexone; format: cell-based; conditions: hek293; procedure, shortened: as §2
Structure (SMILES),ED50 Ratio [1],ED50 Ratio [2],ED50 Ratio [3],Ki [4],Ki [5],Ki [6],ED50 [7],ED50 [8],Ki [9],ED50 Ratio [10],ED50 Ratio [11],ED50 Ratio [12],ED50 Ratio [13],ED50 Ratio [14],Ki [15],Ki [16],Ki [17],Ki [18]
CNC(=O)CNC(=O)CNC(=O)CCC(=O)NCC(=O)NCC(=O)Nc1cccc([C@@H](CN2CCCC2)N(C)C(=O)Cc2ccc(Cl)c(Cl)c2)c1,1.3,~1,~1,> 1000 nM,23.9 nM,36.2 nM,0.14 nmol/mouse,0.11 nmol/mouse,> 1000 nM,1.5,10.8,44.8,–,–,–,–,–,–
CNC(=O)CNC(=O)CCC(=O)NCC(=O)Nc1cccc([C@@H](CN2CCCC2)N(C)C(=O)Cc2ccc(Cl)c(Cl)c2)c1,1,–,–,281.2 nM,6.75 nM,41.6 nM,–,1.4 nmol/mouse,> 1000 nM,1,11,–,–,–,–,–,–,–
CNC(=O)CNC(=O)CCC(=O)NCC(=O)Nc1cccc2c3c([nH]c12)[C@@H]1Oc2c(O)ccc4c2[C@@]12CCN(CC1CC1)[C@H](C4)[C@]2(O)C3,–,–,–,0.46 nM,> 1000 nM,> 1000 nM,–,–,0.15 nM,–,–,–,–,–,–,–,–,–
CNC(=O)CNC(=O)CNC(=O)CCC(=O)NCC(=O)NCC(=O)Nc1cccc2c3c([nH]c12)[C@@H]1Oc2c(O)ccc4c2[C@@]12CCN(CC1CC1)[C@H](C4)[C@]2(O)C3,–,–,–,0.91 nM,> 1000 nM,> 1000 nM,–,–,1.07 nM,–,–,–,–,–,–,–,–,–
CN(C(=O)Cc1ccc(Cl)c(Cl)c1)[C@H](CN1CCCC1)c1cccc(NC(=O)CNC(=O)CNC(=O)CCC(=O)NCC(=O)NCC(=O)Nc2cccc3c4c([nH]c23)[C@@H]2Oc3c(O)ccc5c3[C@@]23CCN(CC2CC2)[C@H](C5)[C@]3(O)C4)c1,3,–,–,0.008 nM,2.51 nM,0.06 nM,–,0.19 nmol/mouse,0.52 nM,25.9,39.3,–,0.65,0.8,1.94 nM,2.34 nM,1.14 nM,0.19 nM
CN(C(=O)Cc1ccc(Cl)c(Cl)c1)[C@H](CN1CCCC1)c1cccc(NC(=O)CNC(=O)CNC(=O)CCCCC(=O)NCC(=O)NCC(=O)Nc2cccc3c4c([nH]c23)[C@@H]2Oc3c(O)ccc5c3[C@@]23CCN(CC2CC2)[C@H](C5)[C@]3(O)C4)c1,3.4,–,–,–,–,–,–,0.5 nmol/mouse,–,2,3.4,–,–,–,–,–,–,–
CN(C(=O)Cc1ccc(Cl)c(Cl)c1)[C@H](CN1CCCC1)c1cccc(NC(=O)CNC(=O)CCC(=O)NCC(=O)Nc2cccc3c4c([nH]c23)[C@@H]2Oc3c(O)ccc5c3[C@@]23CCN(CC2CC2)[C@H](C5)[C@]3(O)C4)c1,2.1,–,–,1.23 nM,1.9 nM,1.66 nM,–,0.44 nmol/mouse,0.43 nM,1.1,33,–,–,–,2.02 nM,4.06 nM,2.75 nM,3.79 nM
